Results taken from ChEMBL document CHEMBL2057177, “Analogues of fenarimol are potent inhibitors of Trypanosoma cruzi and are efficacious in a murine model of Chagas disease” (J Med Chem, 2012).
In brackets after ≈: the same amount, converted by molar mass. Activity calls are given as the source filed them. The calls are words filed in the database; no cut-off is given here.

Legend:
[1] = Blood Clearance in Sprague-Dawley rat at 4.8 mg/kg, iv; assay type: ADME, organism-based; design: dose 4.8 mg/kg, route intravenous; conditions: whole blood
Summary of the method: (§1)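 Overnight-fasted male Sprague–Dawley rats (272–320 g), n = 2 per route. IV dose given as a 10 min jugular infusion in aqueous solution; oral dose by gavage as aqueous suspension. Arterial blood taken via carotid cannula up to 24 h. Plasma measured by LC-MS after acetonitrile precipitation. Noncompartmental analysis. Blood clearance = plasma clearance divided by in vitro blood/plasma ratio. Bioavailability from mean dose-normalised AUC0–inf, oral versus IV.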

CYP3A4/5 = CYP3A4/5 (Homo sapiens, UniProt P08684+P20815); experiment: Inhibition of CYP3A4/5 in human liver microsomes; assay type: ADME, Microsome
[2] = Kinetic solubility of the compound at pH 6.5 by nephelometric analysis; assay type: physicochemical; conditions: buffer, read-out: Kinetic_solubility
[3] = Elimination half life in Sprague-Dawley rat at 4.8 mg/kg, iv; assay type: ADME, organism-based; design: dose 4.8 mg/kg, route intravenous; conditions: in vivo, read-out: beta t1/2 (converted); summary of the method: as §1
[4] = Oral bioavailability in Sprague-Dawley rat at 15.7 mg/kg; assay type: ADME, organism-based; conditions: in vivo; summary of the method: as §1
[5] = Apparent volume of distribution at steady state in Sprague-Dawley rat at 4.8 mg/kg, iv; assay type: ADME, organism-based; design: dose 4.8 mg/kg, route intravenous; conditions: in vivo, read-out: Vdss(app); summary of the method: as §1
Trypanosoma cruzi [6] = experiment: Antitrypanosomal activity against trypomastigotes of Trypanosoma cruzi Tulahuen expressing the beta- galactosidase gene infected rat L6 cells after 96 hrs; assay type: functional, organism-based; conditions: L6, 96 h
Summary of the method: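 Tulahuén trypomastigotes expressing β-galactosidase, maintained by serial passage in L6 cells. L6 cells seeded and left 24 h at 37 °C, 5% CO2, then infected at MOI 3 for 48 h. Compound exposure 96 h, benznidazole control. CPRG with 0.3% Nonidet P-40 added, absorbance at 530 nm after 4−6 h. IC50 taken from % inhibition curve; mean of at least two assays.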

Trypanosoma cruzi [7] = experiment: Antitrypanosomal activity against trypomastigotes of Trypanosoma cruzi Tulahuen infected in Swiss mouse model of chagas disease assessed as decrease in parasite level in blood at 20 mg/kg, po administered 8 days after post infection qd for 5 days; design: scale not given: the % may be the effect or the level left
[8] = Plasma concentration in Swiss mouse at 50 mg/kg, po after 1 hr; assay type: ADME, organism-based; design: dose 50 mg/kg, route oral
Summary of the method: (§2)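 Nonfasted male Swiss outbred mice (23.8–39.9 g), fed throughout. Dosed by oral gavage as solution or suspension in aqueous vehicle. Plasma assayed by LC-MS against blank-plasma standards after acetonitrile precipitation; LLOQ 0.001–0.015 μM.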

Trypanosoma cruzi [9] = experiment: Antitrypanosomal activity against trypomastigotes of Trypanosoma cruzi Tulahuen infected in Swiss mouse model of chagas disease assessed as increase of host survival at 50 mg/kg, po administered 8 days after post infection qd for 5 days; assay type: functional, organism-based; design: dose 50 mg/kg
[10] = Plasma concentration in Swiss mouse at 10 mg/kg, po after 8 hrs; assay type: ADME, organism-based; design: dose 10 mg/kg, route oral; summary of the method: as §2
[11] = Plasma concentration in Swiss mouse at 20 mg/kg, po after 8 hrs; assay type: ADME, organism-based; design: dose 20 mg/kg, route oral; summary of the method: as §2
[12] = Plasma concentration in Swiss mouse at 100 mg/kg, po after 1 hr; assay type: ADME, organism-based; design: dose 100 mg/kg, route oral
Summary of the method: (§3)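 Nonfasted male Swiss Outbred mice weighing 23.8−39.9 g, with food and water freely available, dosed by oral gavage as an aqueous solution or suspension. Plasma proteins precipitated with acetonitrile and compound quantified by LC-MS against standards made in blank mouse plasma. Lower limit of quantitation 0.001−0.015 μM.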

[13] = Plasma concentration in Swiss mouse at 100 mg/kg, po after 8 hrs; assay type: ADME, organism-based; design: dose 100 mg/kg, route oral; summary of the method: as §3
[14] = Oral bioavailability in Sprague-Dawley rat at 15.2 mg/kg; assay type: ADME, organism-based; conditions: in vivo; summary of the method: as §1
L6 = experiment: Cytotoxicity against rat L6 cells after 72 hrs by Alamar Blue assay; assay type: cell-based; conditions: L6, 72 h
Summary of the method: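 L6 rat skeletal myoblasts in RPMI 1640 with 10% FBS. Exposed to compound for 72 h, seven-point serial dilutions in triplicate. Alamar Blue read at 570 and 630 nm. IC50 is the mean of at least two assays; podophyllotoxin used as control.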

[15] = Apparent volume of distribution at steady state in Sprague-Dawley rat at 4.2 mg/kg, iv; assay type: ADME, organism-based; design: dose 4.2 mg/kg, route intravenous; conditions: in vivo, read-out: Vdss(app); summary of the method: as §1
[16] = Plasma concentration in Swiss mouse at 50 mg/kg, po after 8 hrs; assay type: ADME, organism-based; design: dose 50 mg/kg, route oral; summary of the method: as §2
Trypanosoma cruzi [17] = experiment: Antitrypanosomal activity against trypomastigotes of Trypanosoma cruzi Tulahuen infected in Swiss mouse model of chagas disease assessed as decrease in parasite level in blood at 50 mg/kg, po administered 8 days after post infection qd for 5 days; assay type: functional; design: scale not given: the % may be the effect or the level left
Summary of the method: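 Female outbred Swiss mice, about 8 weeks old, infected ip with Tulahuén parasites; five mice per group. Daily dosing starts day 8 post-infection. Oral doses given by gavage in HPMC vehicle (0.5% HPMC, 0.4% Tween 80, 0.5% benzyl alcohol); ip doses in PBS with 0.4% Tween 80 and 10% PEG400. Tail-prick blood taken days 8, 9, 12, 14, 16, 19 and 27 post-infection, red cells lysed, and live trypomastigotes counted by hemocytometer. % efficacy = (vehicle mean − treated mean)/vehicle mean × 100. Survival recorded as surviving/infected-and-treated.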

[18] = Therapeutic index, ratio of IC50 for rat L6 cells to IC50 for trypomastigotes of Trypanosoma cruzi Tulahuen; assay type: cell-based; conditions: read-out: Ratio IC50
[19] = Plasma concentration in Swiss mouse at 50 mg/kg, po after 24 hrs; assay type: ADME, organism-based; design: dose 50 mg/kg, route oral; summary of the method: as §2
[20] = Elimination half life in Sprague-Dawley rat at 4.2 mg/kg, iv; assay type: ADME, organism-based; design: dose 4.2 mg/kg, route intravenous; conditions: in vivo, read-out: beta t1/2 (converted); summary of the method: as §1
[21] = Blood Clearance in Sprague-Dawley rat at 4.2 mg/kg, iv; assay type: ADME, organism-based; design: dose 4.2 mg/kg, route intravenous; conditions: whole blood; summary of the method: as §1
Trypanosoma cruzi [22] = experiment: Antitrypanosomal activity against trypomastigotes of Trypanosoma cruzi Tulahuen infected in Swiss mouse model of chagas disease assessed as decrease in parasite level in blood at 100 mg/kg, po administered 8 days after post infection qd for 5 days; assay type: functional; design: scale not given: the % may be the effect or the level left
[23] = Plasma concentration in Swiss mouse at 10 mg/kg, po after 1 hr; assay type: ADME, organism-based; design: dose 10 mg/kg, route oral; summary of the method: as §2
[24] = Plasma concentration in Swiss mouse at 20 mg/kg, po after 1 hr; assay type: ADME, organism-based; design: dose 20 mg/kg, route oral; summary of the method: as §2
Trypanosoma cruzi [25] = experiment: Antitrypanosomal activity against trypomastigotes of Trypanosoma cruzi Tulahuen infected in Swiss mouse model of chagas disease assessed as increase of host survival at 20 mg/kg, po administered 8 days after post infection qd for 5 days; assay type: functional, organism-based; design: dose 20 mg/kg

`CC(C)Oc1ncc(C(O)(c2cccnc2)c2ccc(Cl)cc2F)cn1` (racemic) showed a clearance [1] of 73.9 mL/min/kg, an IC50 (CYP3A4/5) of 4.4 µM and a solubility kinetic [2] of 12.5 µg/mL (≈ 33.4 µM). It also gave a half-life [3] of 11.3 h, a bioavailability [4] of 7.4% and a Vd [5] of 9.1 L/kg. The IC50 (Trypanosoma cruzi [6]) was 0.008 µM.
In the case of `NC(=O)c1cccc(C(O)(c2ccc(Cl)cc2)c2cccnc2)c1` (racemic), the Activity (Trypanosoma cruzi [7]) is reported as 0%, the concentration at 1 h [8] is reported as 13.7 µM and the IC50 (CYP3A4/5) is reported as 2.6 µM. For the same compound, the solubility kinetic [2] was 50 µg/mL (≈ 148 µM), the Activity (Trypanosoma cruzi [9]) was “Active” and the concentration at 8 h [10] was 0.4 µM. The concentration at 8 h [11] was 1.9 µM, the concentration at 1 h [12] was 19.5 µM and the concentration at 8 h [13] was 6.5 µM. It also gave a bioavailability [14] of 95%, an IC50 (L6) greater than 100 µM and a Vd [15] of 3.6 L/kg. For the same compound, the concentration at 8 h [16] was 15.9 µM, the Activity (Trypanosoma cruzi [17]) was 65% and the selectivity ratio [18] was greater than 500. The concentration at 24 h [19] was 0.06 µM, the half-life [20] was 6.1 h and the clearance [21] was 18.9 mL/min/kg. It also gave an Activity (Trypanosoma cruzi [22]) greater than 95%, a concentration at 1 h [23] of 6.8 µM and a concentration at 1 h [24] of 10.3 µM. The Activity (Trypanosoma cruzi [25]) was “Active” and the IC50 (Trypanosoma cruzi [6]) was 0.03 µM.
With `CC(C)Oc1ccc(C(O)(c2ccc(Cl)cc2)c2cccnc2)cc1` (racemic) the IC50 (CYP3A4/5) was 1.9 µM, the solubility kinetic [2] was 1.6 µg/mL (≈ 4.52 µM) and the concentration at 1 h [12] was 9.6 µM. The concentration at 8 h [13] was 0.6 µM and the IC50 (Trypanosoma cruzi [6]) was 0.002 µM.
